Results: paper PMC7869823 (Bioorganic & medicinal chemistry, 2020)
Where “and” joins values, the source holds several entries; their conditions need not be identical. Identical values can stand only once.

Key:
[1] = tested on: sea urchin NAADP receptor; experiment: Sub-threshold receptor desensitization in sea urchin egg homogenates; assay type: biochemical; conditions: compared to NAADP
Summary of the method: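 Sea urchin egg homogenates were exposed to increasing sub-threshold concentrations of test compound or NAADP, and time-dependent desensitization was probed by subsequent addition of 1 μM NAADP. Ca2+ release was read as peak fluo-3 fluorescence. IC50 was derived from the concentration-response and compared with that of NAADP.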

[2] = biological target: sea urchin NAADP receptor; experiment: Ca2+ release in sea urchin egg homogenates; assay type: biochemical; conditions: compared to NAADP
[3] = tested on: NAADP 23–24 kDa binding protein(s); conditions: cited from earlier work
[4] = tested on: cultured human cells; conditions: low concentrations, microinjected; cited from earlier work

EC50 relative to NAADP (fold greater / fold less potent as an agonist) [2] | SMILES | decrease in desensitization potency relative to NAADP [1] | photolabeling of NAADP binding protein(s) [3] | Ca2+ release in cultured human cells [4]
89 fold and 90 fold | C#Cc1nc2c(N)ncnc2n1[C@@H]1O[C@H](COP(=O)(O)OP(=O)(O)OC[C@H]2O[C@@H]([n+]3cccc(C(=O)[O-])c3)[C@H](O)[C@@H]2O)[C@@H](O)[C@H]1OP(=O)(O)O [Compound 8, 8-Ethynyl-NAADP] | 86 fold and 90 fold |  | 
 | C#Cc1nc2c(N)ncnc2n1[C@@H]1O[C@H](COP(=O)(O)OP(=O)(O)OC[C@H]2O[C@@H]([n+]3cc(N=[N+]=[N-])cc(C(=O)[O-])c3)[C@H](O)[C@@H]2O)[C@@H](O)[C@H]1OP(=O)(O)O [Compound 9, 5-N3-8-Ethynyl-NAADP] |  | specifically photolabel NAADP 23–24 kDa binding protein(s) | elicit Ca^2+ release
